ChEMBL document CHEMBL4396885, “Thioether-based 2-aminobenzamide derivatives: Novel HDAC inhibitors with potent in vitro and in vivo antitumor activity” (Eur J Med Chem, 2019)

How the values were obtained:
SMMC-7721 [1] = assay: Antiproliferative activity against human SMMC7721 cells assessed as growth inhibition at 8 uM after 72 hrs by CCK-8 assay relative to control; type: functional; details: SMMC-7721, 72 h, read-out: GI
A549 [2] = assay: Antiproliferative activity against human A549 cells assessed as growth inhibition at 2 uM after 72 hrs by CCK-8 assay relative to control; type: functional; details: A549, 72 h, read-out: GI
A-375 [3] = assay: Antiproliferative activity against human A375 cells assessed as decrease in cell viability after 72 hrs by CCK-8 assay; type: functional, cell-based; details: A-375, 72 h
Outline: (§1)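 Cells grown to 70–85% confluence (A375, A549, HCT116 in RPMI1640; HeLa, SMMC7721 in DMEM; 10% FBS, 37 °C, 5% CO2), seeded 4000/well, dosed after 12 h across a concentration range, incubated 72 h, then CCK-8 for 1 h; absorbance at 450 nm. IC50 as mean ± SD of three separate experiments.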

HCT-116 [4] = assay: Antiproliferative activity against human HCT116 cells assessed as growth inhibition at 8 uM after 72 hrs by CCK-8 assay relative to control; type: functional; details: HCT-116, 72 h, read-out: GI
SMMC-7721 [5] = assay: Antiproliferative activity against human SMMC7721 cells assessed as growth inhibition at 2 uM after 72 hrs by CCK-8 assay relative to control; type: functional; details: SMMC-7721, 72 h, read-out: GI
HeLa [6] = assay: Antiproliferative activity against human HeLa cells assessed as growth inhibition at 8 uM after 72 hrs by CCK-8 assay relative to control; type: functional; details: read-out: GI
A549 [7] = assay: Antiproliferative activity against human A549 cells assessed as decrease in cell viability after 72 hrs by CCK-8 assay; type: functional, cell-based; details: A549, 72 h; outline: as §1
A-375 [8] = assay: Antiproliferative activity against human A375 cells assessed as growth inhibition at 8 uM after 72 hrs by CCK-8 assay relative to control; type: functional; details: A-375, 72 h, read-out: GI
HeLa [9] = assay: Antiproliferative activity against human HeLa cells assessed as growth inhibition at 2 uM after 72 hrs by CCK-8 assay relative to control; type: functional; details: read-out: GI
A549 [10] = assay: Antiproliferative activity against human A549 cells assessed as growth inhibition at 8 uM after 72 hrs by CCK-8 assay relative to control; type: functional; details: A549, 72 h, read-out: GI
HCT-116 [11] = assay: Antiproliferative activity against human HCT116 cells assessed as growth inhibition at 2 uM after 72 hrs by CCK-8 assay relative to control; type: functional; details: HCT-116, 72 h, read-out: GI
A-375 [12] = assay: Antiproliferative activity against human A375 cells assessed as growth inhibition at 2 uM after 72 hrs by CCK-8 assay relative to control; type: functional; details: A-375, 72 h, read-out: GI
HeLa [13] = assay: Antiproliferative activity against human HeLa cells assessed as decrease in cell viability after 72 hrs by CCK-8 assay; type: functional, cell-based; outline: as §1
HCT-116 [14] = assay: Antiproliferative activity against human HCT116 cells assessed as decrease in cell viability after 72 hrs by CCK-8 assay; type: functional, cell-based; details: HCT-116, 72 h; outline: as §1
SMMC-7721 [15] = assay: Antiproliferative activity against human SMMC7721 cells assessed as decrease in cell viability after 72 hrs by CCK-8 assay; type: functional, cell-based; details: SMMC-7721, 72 h; outline: as §1

Compound | inhibition of growth at 8 µM (SMMC-7721 [1]) [%] | inhibition of growth at 2 µM (A549 [2]) [%] | IC50 (A-375 [3]) [nM] | inhibition of growth at 8 µM (HCT-116 [4]) [%] | inhibition of growth at 2 µM (SMMC-7721 [5]) [%] | inhibition of growth at 8 µM (HeLa [6]) [%] | IC50 (A549 [7]) [nM] | inhibition of growth at 8 µM (A-375 [8]) [%] | inhibition of growth at 2 µM (HeLa [9]) [%] | inhibition of growth at 8 µM (A549 [10]) [%] | inhibition of growth at 2 µM (HCT-116 [11]) [%] | inhibition of growth at 2 µM (A-375 [12]) [%] | IC50 (HeLa [13]) [nM] | IC50 (HCT-116 [14]) [nM] | IC50 (SMMC-7721 [15]) [nM]
Nc1ccccc1NC(=O)/C=C/c1ccc(CSc2ccc(F)cc2)cc1 | 15.4 | 51.2 | 3670 | 20.2 | 18.3 | 10.4 | 1190 | 24.6 | 7.09 | 59.1 | 14.1 | 28.8 | – | – | –
Nc1ccccc1NC(=O)c1ccc(CSc2ccc(Cl)cc2)cc1 | 16.5 | 47.3 | – | 76.6 | 2.93 | 51.4 | – | 48.6 | 19.2 | 50.4 | 17.5 | 25.2 | 12600 | 3750 | –
CC(C)(C)c1ccc(SCc2ccc(C(=O)Nc3ccccc3N)cc2)cc1 | 46.1 | 38.6 | – | 60.5 | 23.6 | 40.2 | – | 33.1 | 9.73 | 67 | 4.81 | 2.13 | – | – | –
CCc1ccc(SCc2ccc(/C=C/C(=O)Nc3ccccc3N)cc2)cc1 | 19.5 | 60.7 | – | 2.68 | 13.2 | 20.9 | 1300 | 58.4 | 3.96 | 68.6 | 3.29 | 5.27 | – | – | –
Nc1ccccc1NC(=O)/C=C/c1ccc(CSCCc2ccccc2)cc1 | 15.8 | 45.7 | 15700 | 10.6 | 14.7 | 3.57 | 1150 | 37.4 | 0.19 | 50.3 | 18 | 41.9 | – | – | 10900
Nc1ccccc1NC(=O)/C=C/c1ccc(CSc2cccc(F)c2)cc1 | 8.25 | 50.7 | – | 3.22 | 8.56 | 18.6 | – | 9.08 | 2.25 | 56.6 | 7.95 | 6.75 | – | – | –
Nc1ccccc1NC(=O)/C=C/c1ccc(CSc2ccc(C(F)(F)F)cn2)cc1 | 20.1 | 51.7 | – | 14.9 | 12.1 | 6.82 | – | 3.96 | 6.07 | 56.5 | 4.42 | 10.3 | – | – | –
CC(C)(C)c1ccc(SCc2ccc(/C=C/C(=O)Nc3ccccc3N)cc2)cc1 | 23.6 | 71.5 | 1550 | 39 | 18.3 | 9.8 | 640 | 35.5 | 17.5 | 79.8 | 6.66 | 38.4 | – | – | –
Nc1ccccc1NC(=O)c1ccc(CSc2ccc(C(F)(F)F)cn2)cc1 | 7.57 | 37.1 | – | 25.8 | 12.4 | 16.5 | – | 5.34 | 11.5 | 38.9 | 1.2 | 4.3 | – | – | –
Nc1ccccc1NC(=O)/C=C/c1ccc(CSc2ccc(Cl)cc2)cc1 | 16.4 | 55.2 | – | 3.27 | 15.2 | 17.3 | – | 48.2 | 1.94 | 59.6 | 5.62 | 13.4 | – | – | –
COc1ccc(SCc2ccc(/C=C/C(=O)Nc3ccccc3N)cc2)cc1OC | 44.6 | 65.5 | – | 49.5 | 14.3 | 21.9 | – | 46.4 | 10.1 | 80.6 | 12.9 | 46 | – | – | –
Nc1ccccc1NC(=O)c1ccc(CSc2ccc(Br)cc2)cc1 | 25.3 | 33.2 | – | 67.7 | 10 | 38.2 | – | 6.17 | 18.8 | 45.6 | 9.96 | 4.35 | – | – | –
Nc1ccccc1NC(=O)/C=C/c1ccc(CSc2cccc3ccccc23)cc1 | 18.3 | 59.3 | – | 35.2 | 3.7 | 22.1 | 830 | 36 | 20.6 | 71.2 | 11 | 1.55 | – | – | –
Cc1ccc(SCc2ccc(/C=C/C(=O)Nc3ccccc3N)cc2)cc1 | 22.1 | 43.4 | – | 4.93 | 22 | 21.7 | – | 31.2 | 25.4 | 48.2 | 6.23 | 22.9 | – | – | –
Cc1cc(C)cc(SCc2ccc(/C=C/C(=O)Nc3ccccc3N)cc2)c1 | 7.13 | 46.1 | – | 4.2 | 8.61 | 3.39 | – | 2.49 | 11.7 | 47.3 | 7.98 | 8.78 | – | – | –
